# Data as given in ChEMBL document CHEMBL1140706, “A Novel iron-chelating derivative of the neuroprotective peptide NAPVSIPQ shows superior antioxidant and antineurodegenerative capabilities” (J Med Chem, 2008).
# The source made the active and inactive calls. The calls are words filed in the database; no cut-off is given here.
# Legend:
# [1] = system: Brain; experiment: Inhibition of iron/ascorbate-induced lipid peroxidation in Sprague-Dawley rat brain mitochondrial membrane homogenate at 100 uM; format: functional, tissue-based
# Outline: (§1)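 Crude mitochondrial fraction from brains of male Sprague-Dawley rats (250–300 g). Assay in 25 mM Tris-HCl pH 7.5 with 25 µM ascorbate, 40 µg protein, 1.5 µM FeSO4 and compound (10–750 µM). Shaken 2 h at ambient temperature, then TCA stop and TBA at 95 °C for 30 min. Read at 532 nm, blank subtracted, percent of control. n = 3 in duplicate.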
# [2] = Iron chelating activity by ferrozine method; format: functional
# Outline: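 Competition with ferrozine for Fe(II) in 5% ammonium acetate buffer, pH 6.9. Compound (100–600 µM, duplicate) preincubated 30 min with 15 µM FeSO4, then 60 µM ferrozine added for 1 h at ambient temperature. Absorbance read at 562 nm with blank subtracted. Chelating effect % = [1 − sample/control] × 100. n = 3 in duplicate.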
# [3] = Effect on iron-induced hydroxyl radical generation assessed as increase in PBN-OH radical spin adduct concentration at 600 uM; format: functional
# Outline: (§2)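 Fenton system of 100 µM FeSO4, 200 µM H2O2 and 35 mM PBN spin trap. Compound added 2 min before H2O2. EPR spectrum recorded at room temperature in a quartz flat cell. PBN-OH spin adduct level estimated from peak intensity of the middle field doublet and expressed as percent of control. Mean ± SEM, n = 3.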
# [4] = system: SH-SY5Y; experiment: Neuroprotective activity against hydrogen persoxide-induced cell death in human SH-SY5Y cells assessed as cell viability at 10 uM by MTT assay relative to control; format: cell-based; settings: read-out: Activity
# Outline: (§3)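 SH-SY5Y cells grown in 1:1 Eagle MEM/Ham's F-12 with 10% FCS, 37 °C, 5% CO2; seeded 0.5 × 10^4 cells/well, attached 24 h. Compounds or vehicle added just before 80 µM H2O2. After 24 h at 37 °C, MTT added for 2 h, then SDS/HCl for a further 24 h; absorbance read at 570/650 nm. Viability expressed as percent of cells not treated with H2O2.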
# [5] = Effect on iron-induced hydroxyl radical generation assessed as reduction in EPR signals at 300 uM relative to control; format: functional; set-up: scale not given: the % may be the effect or the level left; outline: as §2
# [6] = system: Brain; experiment: Inhibition of iron/ascorbate-induced lipid peroxidation in Sprague-Dawley rat brain mitochondrial membrane homogenate at 15 uM; format: functional, tissue-based; outline: as §1
# [7] = system: SH-SY5Y; experiment: Neuroprotective activity against hydrogen persoxide-induced cell death in human SH-SY5Y cells assessed as cell viability at 1 uM by MTT assay relative to control; format: cell-based; settings: read-out: Activity; outline: as §3
# [8] = Effect on iron-induced hydroxyl radical generation assessed as reduction in EPR signals; format: functional; outline: as §2
# [9] = system: SH-SY5Y; experiment: Neuroprotective activity against hydrogen persoxide-induced cell death in human SH-SY5Y cells upto 10 uM by MTT assay; format: ADME, cell-based
# Outline: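 SH-SY5Y cells seeded at 0.5 × 10^4 per well in MEM/F-12 with 10% FCS and allowed to attach for 24 h. Compound added immediately before 80 µM H2O2, then 24 h at 37 °C. MTT for 2 h, then SDS/HCl lysis for 24 h, read at 570/650 nm. Viability expressed as percent of cells not treated with H2O2. n = 7 over two experiments.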
# [10] = Effect on iron-induced hydroxyl radical generation assessed as reduction in EPR signals relative to control; format: functional; set-up: scale not given: the % may be the effect or the level left; outline: as §2
# [11] = system: Brain; experiment: Inhibition of iron/ascorbate-induced lipid peroxidation in Sprague-Dawley rat brain mitochondrial membrane homogenate; format: functional, tissue-based; outline: as §1
Structure (SMILES),Activity [1],IC50 [2] [µM],Activity [3],viability at 10 µM [4] [%],Activity ([5]; 300 uM) [%],Activity [6],viability at 1 µM [7] [%],IC50 [8] [µM],"Activity ([5]; 600 uM, in the assay text read “at 600 uM” for “at 300 uM”) [%]",Activity [9],Activity [10] [%],IC50 [11] [µM]
CC[C@H](C)[C@H](NC(=O)[C@H](CO)NC(=O)[C@@H](NC(=O)[C@@H]1CCCN1C(=O)[C@H](C)NC(=O)[C@@H](N)CC(N)=O)C(C)C)C(=O)N1CCC[C@H]1C(=O)N[C@@H](CCC(N)=O)C(=O)NO,inactive,360,inactive,,,,,,,,,
CC(=O)N(O)CCCCCNC(=O)CCC(=O)N(O)CCCCCNC(=O)CCC(=O)N(O)CCCCCN [DEFEROXAMINE],,10,,76,12,Active,76,,,,,
CC[C@H](C)[C@H](NC(=O)[C@H](CO)NC(=O)[C@@H](NC(=O)[C@@H]1CCCN1C(=O)[C@H](C)NC(=O)[C@@H](N)CC(=O)NO)C(C)C)C(=O)N1CCC[C@H]1C(=O)N[C@@H](CCC(N)=O)C(=O)O,inactive,360,inactive,,,,,,,,,
CC[C@H](C)[C@H](NC(=O)[C@H](CO)NC(=O)[C@@H](NC(=O)[C@@H]1CCCN1C(=O)[C@H](C)NC(=O)[C@@H](N)CC(=O)NO)C(C)C)C(=O)N1CCC[C@H]1C(=O)N[C@@H](CCC(N)=O)C(=O)NO,inactive,170,,,,,,150,28,Non-toxic,28,340
